A selection: hits, their analogues and other compounds. The true share with any hit is near 2.9%.
MEKK2 mut-MEK5 = MEK5 binding signal on mutant MEKK2 PB1, primary screen, biochemical, multiplex bead flow cytometry, Alexa488-MEK5; hit rate 0.35% among 290,000; Alexa488-MEK5 binding to MEKK2 mutant; percent response, % at 10 µM; AID 1530, 2009; in the data active means percent response above about 24%, passing the limit was not always enough
MEKK2wt PB1 HTS = modulators of MEK5 binding to wildtype MEKK2, primary screen, biochemical, multiplex bead flow cytometry, Alexa488-MEK5 | Alexa488-MEK5 binding to MEKK2 WT; actives lie on both sides | binding response (% of control), % at 10 µM | hit rate 1.1% among 290,000 | AID 1531, 2009; in the data active means binding response below about 67% or above about 130%
Apaf1 inhib = inhibitors of human Apaf-1 apoptosome, primary screen, biochemical, DEVD-Rh110 fluorescence, uHTS; hit rate 0.71% among 330,000; Apoptotic protease-activating factor 1 (Homo sapiens), O14727; inhibition, % at 20 µM; reconstituted apoptosome caspase-3 activity; active means inhibition of at least 40% at 20 µM;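 further: plate controls were DMSO wells for no effect and DEVD-CHO caspase inhibitor wells for full effect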
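Medium: Hepes buffer, pH 7.5 / System: biochemical Apaf-1 apoptosome reconstitution / Measured by: Rh110 fluorescence, excitation 480 nm, emission 540 nm / Times: compound with Apaf-1, dATP, procaspase-3 30 min, then 50 min reaction, room temperature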
UBC13 inh = UBC13 polyubiquitin chain formation inhibitors, primary screen, biochemical, TR-FRET, uHTS. AID 485273, 2010. Ubiquitin-conjugating enzyme E2 N (Homo sapiens), P61088. inhibition, % at 20 µM. hit rate 0.47% among 330,000; in the data active means inhibition above about 45%, passing the limit was not always enough
MEKK3 PB1 HTS = modulators of MEKK3-MEK5 PB1 binding, primary screen, biochemical, wildtype MEKK3, multiplex bead flow cytometry, Alexa488-MEK5. bead-based flow cytometry, Alexa488-MEK5 binding to MEKK3; actives lie on both sides; 0 = blocked by unlabeled MEK5, 100 = vehicle. binding response (% of control), % at 10 µM. hit rate 1.4% among 290,000. AID 1529, 2009;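 active means binding response more than 3 SD above or below the average of its plate-row segment, actives on both sides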;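 further: Alexa488 bead fluorescence after subtracting the streptavidin-only scavenger bead signal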
Casp3 counter = CASP3 inhibitor validation, counterassay for project on UBE2N polyubiquitination blockers, biochemical, one dose | hit rate 4% among 1,400 | inhibition, % at 20 µM | Recombinant caspase-3, Caspase-Glo 3/7 luminescence, 60 min | shares compounds with UBC13 inh;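 active means mean inhibition across replicates above about 26%, limit read from the data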;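 further: plate controls were DMSO with caspase-3 for no effect and DMSO wells lacking enzyme for full effect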
UBC13 conf = UBC13 polyubiquitination inhibitors, single-point retest, confirmation, biochemical, TR-FRET, single concentration; AID 488859, 2010; inhibition, % at 10 µM; shares compounds with UBC13 inh; hit rate 68% among 1,400; in the data active means inhibition above about 45%
Apaf-1 inh conf = Apaf-1 inhibitors, single-dose retest, confirmation, biochemical, fluorescence, DEVD-Rh110, 20 µM. reconstituted apoptosome, caspase-3 DEVD-Rh110 fluorescence. hit rate 25% among 1,800. shares compounds with Apaf1 inhib. inhibition, % at 20 µM;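 active means mean inhibition of at least 40% at 20 µM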;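 further: plate controls were DMSO wells for no effect and DEVD-CHO caspase inhibitor control wells for full effect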
Rh110 interf inh = Rh110 fluorescence interference by putative Apaf-1 inhibitors, confirmation, artefact control for Apaf-1 inhibitor project, biochemical, 20 µM. shares compounds with Apaf1 inhib. 1,800 tested, under 10 active. activation (fluorescence interference), % at 20 µM. quenched caspase reaction;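 active means signal rise of 40% or more at 20 µM, treated as a fluorescence artifact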
Fluor interf inh = fluorescence interference of Apaf-1 inhibitor hits, dose response, artefact control for Apaf-1 inhibitor project | shares compounds with Apaf1 inhib | fluorescence interference counterscreen, Apaf-1 assay format | IC50, µM | 460 tested, under 10 active | AID 588538, 2011; call rule not given here
Numbers without * were called inactive; nt = not tested or not shown.

SMILES | MEKK2 mut-MEK5 | MEKK2wt PB1 HTS | Apaf1 inhib | UBC13 inh | MEKK3 PB1 HTS | Casp3 counter | UBC13 conf | Apaf-1 inh conf | Rh110 interf inh | others
Cc1ccc(NC(=S)Nc2cccnc2)c(S(=O)(=O)N2CCCCC2)c1 | 1 | 117 | 17 | -11 | 117 | nt | nt | nt | nt
O=[N+]([O-])c1c(Nc2ccccc2)ccc2nonc12 | 3 | 99 | 9 | -15 | 100 | nt | nt | nt | nt
Cc1ccc(-n2nc3ccc(N)cc3n2)cc1Cl | 1 | 107 | 96* | -4 | 108 | nt | nt | 47* | 2 | Fluor interf inh=>100
C#CCOCCOCCOCCNc1nc(N2CCN(C(=O)[C@H]([C@@H](C)CC)n3cc(CCCCN)nn3)CC2)nc(N2CCN(C(=O)[C@H]([C@@H](C)CC)n3cc(CCCN=C(N)N)nn3)CC2)n1 | nt | nt | 46* | 53* | nt | -2 | 48* | 3 | 5
COC(=O)CCC(=O)Nc1cccc2c(NC(=O)CCC(=O)OC)cccc12 | -8 | 90 | 9 | -14 | 90 | nt | nt | nt | nt
COc1ccccc1NS(=O)(=O)c1ccc(NC(C)=O)cc1 | 1 | 94 | -9 | 15 | 96 | nt | nt | nt | nt
O=C(Cc1ccc(Br)cc1)OCC(=O)N1CCOCC1 | nt | nt | 1 | -10 | nt | nt | nt | nt | nt
COc1ccccc1NC(=O)COC(=O)C12CC3CC(CC(Br)(C3)C1)C2 | nt | nt | 12 | 50* | nt | -3 | 44 | nt | nt
CCN1CCN(CCNC(=O)c2ccc3c(c2)N(Cc2ccc(F)cc2)C(=O)/C(=C/c2ccccc2)S3)CC1 | 117* | 278* | 37 | 65* | 118 | 2 | 92* | nt | nt
O=C(CSc1ccc(Cl)cc1)N1CCN(c2ccc([N+](=O)[O-])cc2Cl)CC1 | 0 | 95 | 16 | 6 | 98 | nt | nt | nt | nt
COC(=O)c1ccc(OCCN2CCCCCC2)cc1 | 2 | 110 | -3 | -7 | 99 | nt | nt | nt | nt
CC(C)C[C@H]1CN=C(Nc2ccccc2)N1CC1CCC(C(C)(C)C)CC1 (some centres undefined) | nt | nt | 56* | 87* | nt | -2 | 73* | 23 | 14
Cc1cc(N)c2cc(NC(=O)/C=C/c3ccccc3Cl)ccc2n1 | 117* | 252* | 64* | 117* | 104 | -1 | 129* | 77* | -3 | Fluor interf inh=>100
C#CCOCCOCCOCCNc1nc(N2CCN(C(=O)CCCCCCCCCCNC(=O)[C@H](CCCCN)n3cc(CCO)nn3)CC2)nc(N2CCN(C(=O)CCCCCCCCCCNC(=O)[C@H](CCCCN)n3cc(CCO)nn3)CC2)n1 | nt | nt | 64* | 117* | nt | 3 | 125* | 46* | 1 | Fluor interf inh=>100
O=S(=O)(NC1CCCCC1)c1ccc(Cl)nc1 | -2 | 101 | -6 | 50* | 100 | -5 | 10 | nt | nt
Cc1ccc(N=C(N)N=C(N)N)c(C)c1 | -1 | 95 | -3 | 7 | 99 | nt | nt | nt | nt

Bioassay records: PubChem, several laboratories
